# Source: PubChem BioAssay (several laboratories)
# The full list was thinned out, with hits kept by preference.
# A1 inh = inhibitors of the anti-apoptotic protein A1, read as caspase activation. MEF A1-2A-BIM cells, Caspase-Glo 3/7 luminescence, 3 h; percent of clofoctol response, vehicle zero. 330,000 compounds, 0.066% hits. caspase activation, % (no concentration beside the values);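 active = over half of replicate activation scores above 10%, or exactly half above 10 with the replicate mean above 10; inconclusive = replicate mean below 10 yet half the replicates above 10; inactive = over half of replicates below 10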
# XBP1 UPR activ = adaptive UPR (XBP1) activation; CHO-XBP1 luciferase reporter, IRE1-XBP1 UPR activation, luminescence; percent of tunicamycin response, DMSO as zero; activation, % at 20 µM; AID 463104; 330,000 compounds, 0.33% hits;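 active = versus positive control, 20 µM dose yields 30% or more activation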;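 also: 100% = tunicamycin at 10 µg/mL and 0% = DMSO only wells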
#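 Assay system: IRE1-XBP1 luciferase reporter CHO line. Input: 1000 cells/well. Buffer or medium: F12 with 10% serum. Doses: 20 µM, 1% DMSO. Times: overnight seeding at 37 °C, 6 h compound treatment at 37 °C. Technique: Steady-Glo luciferase glow luminescence, 10 min after reagent addition.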
# CHOP inh = inhibitors of CHOP induction in ER stress response. 220,000 compounds, 3.8% hits. inhibition, % at 10 µM. CHO-K1 CHOP-promoter luciferase, tunicamycin-induced, 15-18 h;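 active = compounds that reduced the stress-induced luciferase reporter signal by more than about 70% of percent inhibition, limit read from the data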;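 also: 0% = tunicamycin plus vehicle and 100% = wells without tunicamycin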
# UPR CHOP act = activators of apoptotic arm of unfolded protein response (CHOP); CHO-CHOP luciferase reporter, UPR activation, luminescence; percent of tunicamycin response over DMSO baseline; 330,000 compounds, 0.34% hits; AID 449763; activation, % at 10 µM;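 active = at 10 µM dose, activation of 40% or more, normalized to positive control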;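 also: 100% = tunicamycin at 10 µg/mL and 0% = DMSO alone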
#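 Assay system: CHO cells with stable CHOP pathway luciferase reporter; Buffer or medium: F12 plus 10% serum; Times: 16-18 h cell attachment, then 6 h compound exposure, 37 °C; Signal: luciferase luminescence; Read-out basis: percent activation relative to tunicamycin control; Control set: tunicamycin high control, DMSO low control.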
# * = called active by the depositor; ? = inconclusive; nt = not tested or not shown.
SMILES,A1 inh,XBP1 UPR activ,CHOP inh,UPR CHOP act
Cn1nccc1C(=O)NC(=S)Nc1sc2c(c1C#N)CCCCC2,-1,6,91*,1
COc1cc2c3nnc(-c4ccc(F)cc4)c-3cn(Cc3ccccc3F)c2cc1OC,nt,nt,88*,nt
COc1ccc(-c2cc(C(=O)N3CC4(C)CC3CC(C)(C)C4)no2)cc1 (stereo not drawn),-1,-2,-7,-1
O=C(c1ccco1)N1CCN(Cc2cc(=O)c(OCc3ccccc3Cl)co2)CC1,0,-1,nt,1
O=C(Cn1nnc(-c2ccccc2NC(=O)c2cccs2)n1)Nc1ccccc1,0,1,80*,0
CN(Cc1nc2ccccc2c(=O)[nH]1)C(=O)c1cccc(NC(=O)c2cccs2)c1,nt,1,nt,-1
O=C(O)c1cccc(-c2noc(-c3cccc(Cl)c3)n2)c1,0,-9,nt,-9
COc1ccc(CCNC(=O)c2ccc3nc[nH]c3c2)cc1,0,0,nt,2
O=C(C/C=N\OCc1ccc([N+](=O)[O-])cc1)Nc1ccc(Br)cc1,0,3,-5,0
O=S(=O)(c1ccc(F)cc1)N(CCO)CC(O)Cn1c2ccccc2c2ccccc21 (stereo not drawn),1,5,73*,0
O=C(CNc1cccc2ccccc12)N/N=C/c1ccc([N+](=O)[O-])cc1,0,0,72*,-1
COc1ccc(Cl)cc1NC(=O)CN(C)C1CCCCC1,1,2,76*,-1
O=[N+]([O-])c1cc(/C=N\Nc2ccccn2)ccc1Cl,-2,-2,nt,6
CCOc1cc([C@@H]2C[C@H]3CN(c4ccccc4)C(=O)[C@]34CCCN24)ccc1OC,0,-4,84*,0
Cc1cc(C(=O)COC(=O)c2ccc[nH]c2=O)c(C)n1C1CC1,0,-4,3,3
Cc1ccc(S(=O)(=O)NC(=O)N(CCC#N)Cc2ccccc2)cc1,0,2,nt,-3
O=C1CCCCC1C(Nc1ccc(Br)cc1)c1ccccc1 (stereo not drawn),0,3,80*,-1
COc1cc(NS(=O)(=O)c2ccc(N/C=C(\C#N)c3nc4cc(Cl)ccc4o3)cc2)nc(OC)n1,-1,-1,92*,0
O=C(c1cc(Cl)ccc1F)N1CCCC(Nc2ccc3c(c2)OCCO3)C1 (stereo not drawn),0,-5,nt,0
O=C(Nc1ccc(F)cc1)N(CCCN1CCOCC1)Cc1cc2cc3c(cc2[nH]c1=O)OCCO3,0,-3,-15,-3
CCS(=O)(=O)N1Cc2ccccc2CC1C(=O)N(C)CC(=O)Nc1cccc(F)c1 (stereo not drawn),0,-1,nt,4
CCN(Cc1ccncc1)C(=O)C1CCC(=O)N(Cc2ccc(Cl)cc2)C1 (stereo not drawn),1,-4,nt,2
COc1ccc(NC(=O)CSc2nc3[nH]c(=O)cc(O)c3s2)c(OC)c1,2,1,nt,3
COC(=O)c1cccc(Nc2nc(-c3cccnc3)nc3ccccc23)c1,0,2,17,9
Cc1n[nH]c(C)c1NC(=O)CSc1nnnn1-c1cccc(F)c1,1,-1,nt,1
SMILES,A1 inh,XBP1 UPR activ,CHOP inh,UPR CHOP act
CCc1ccc2[nH]c(=O)c(CN(CCCN3CCOCC3)C(=O)Nc3ccc(F)cc3)cc2c1,1,8,71*,0
Cc1ccccc1NC(c1cccc(Cl)c1)c1nnnn1C1CCCCC1 (stereo not drawn),0,3,87*,-1
CNc1oc(-c2ccccc2Cl)nc1P(=O)(c1ccccc1)c1ccccc1,0,-3,80*,0
Cc1ccc(NC(NC(=O)c2cccs2)C(Cl)(Cl)Cl)cc1C (stereo not drawn),1,0,80*,-1
Cc1ccc(S(=O)(=O)N2CCCCC2)cc1C(=O)OC(C)C(=O)NC1CCCCC1C (stereo not drawn),nt,-3,nt,0
CC(C)c1ccc2[nH]c(O)c(N=NC(=O)c3cccc(S(=O)(=O)Nc4ccc(Cl)cc4)c3)c2c1,13*,1,-5,6
COc1cc2nc(Cl)nc(N3CCCCC3)c2cc1OC,0,4,4,-2
CCN(Cc1ccncc1)Cc1cn[nH]c1-c1cc(OC)c(OC)c(OC)c1,0,-1,6,-1
Cc1c(CCC(C)C)c(=O)n2c([nH]c3ccccc32)c1C#N,0,2,96*,0
OC(CNCCC(c1ccccc1)c1ccccc1)COc1ccccc1 (stereo not drawn),-1,2,74*,-2
